Measured values from ChEMBL document CHEMBL3632558, “Synthesis, antimycobacterial and antibacterial activity of l-[(1R,2S)-2-fluorocyclopropyl]naphthyridone derivatives containing an oxime-functionalized pyrrolidine moiety” (2015).
Values after ≈ are worked out from the molar mass of the structure shown.

Experiments:
Assay type in all cases: functional
[1] = system: Staphylococcus aureus; experiment: Antibacterial activity against Staphylococcus aureus CMCC 26003 after 18 to 24 hrs
Procedure, shortened: (§1)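 MIC by standard NCCLS reference procedure (M100-S11); lowest concentration of compound inhibiting visible bacterial growth after incubation at 35 °C for 18–24 h, read as complete inhibition of growth. Ciprofloxacin, levofloxacin and moxifloxacin run alongside as reference agents.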

[2] = system: Staphylococcus epidermidis; experiment: Antibacterial activity against methicillin-resistant Staphylococcus epidermidis 14-39 after 18 to 24 hrs
[3] = system: Staphylococcus epidermidis; experiment: Antibacterial activity against methicillin-sensitive Staphylococcus epidermidis 14-2 after 18 to 24 hrs; procedure, shortened: as §1
[4] = system: Staphylococcus aureus; experiment: Antibacterial activity against methicillin-resistant Staphylococcus aureus 14-5 after 18 to 24 hrs
[5] = system: Pseudomonas aeruginosa; experiment: Antibacterial activity against Pseudomonas aeruginosa 14-16 after 18 to 24 hrs; procedure, shortened: as §1
[6] = system: Staphylococcus aureus; experiment: Antibacterial activity against methicillin-resistant Staphylococcus aureus 14-4 after 18 to 24 hrs
[7] = system: Staphylococcus aureus; experiment: Antibacterial activity against methicillin-sensitive Staphylococcus aureus 14-4 after 18 to 24 hrs; procedure, shortened: as §1
[8] = system: Klebsiella pneumoniae; experiment: Antibacterial activity against Klebsiella pneumoniae 14-2 after 18 to 24 hrs; procedure, shortened: as §1
[9] = system: Escherichia coli; experiment: Antibacterial activity against Escherichia coli 14-1 after 18 to 24 hrs; procedure, shortened: as §1
[10] = system: Enterococcus faecium; experiment: Antibacterial activity against Enterococcus faecium 14-2 after 18 to 24 hrs; procedure, shortened: as §1
[11] = system: Staphylococcus epidermidis; experiment: Antibacterial activity against methicillin-resistant Staphylococcus epidermidis 14-37 after 18 to 24 hrs
[12] = system: Klebsiella pneumoniae; experiment: Antibacterial activity against ESBL-positive Klebsiella pneumoniae 14-18 after 18 to 24 hrs; procedure, shortened: as §1
[13] = system: Enterococcus faecium; experiment: Antibacterial activity against Enterococcus faecium 14-5 after 18 to 24 hrs; procedure, shortened: as §1
[14] = system: Klebsiella pneumoniae; experiment: Antibacterial activity against Klebsiella pneumoniae 14-3 after 18 to 24 hrs; procedure, shortened: as §1
[15] = system: Escherichia coli; experiment: Antibacterial activity against Escherichia coli 14-2 after 18 to 24 hrs; procedure, shortened: as §1
[16] = system: Enterococcus faecalis; experiment: Antibacterial activity against Enterococcus faecalis 14-2 after 18 to 24 hrs; procedure, shortened: as §1
[17] = system: Staphylococcus epidermidis; experiment: Antibacterial activity against methicillin-resistant Staphylococcus epidermidis 14-22 after 18 to 24 hrs
[18] = system: Streptococcus pneumoniae; experiment: Antibacterial activity against Streptococcus pneumoniae ATCC 19615 after 18 to 24 hrs; procedure, shortened: as §1
[19] = system: Pseudomonas aeruginosa; experiment: Antibacterial activity against Pseudomonas aeruginosa 14-19 after 18 to 24 hrs; procedure, shortened: as §1
[20] = system: Escherichia coli; experiment: Antibacterial activity against ESBL-positive Escherichia coli 14-1 after 18 to 24 hrs; procedure, shortened: as §1
[21] = system: Staphylococcus epidermidis; experiment: Antibacterial activity against methicillin-resistant Staphylococcus epidermidis 14-21 after 18 to 24 hrs
[22] = system: Escherichia coli; experiment: Antibacterial activity against ESBL-positive Escherichia coli 14-2 after 18 to 24 hrs; procedure, shortened: as §1
[23] = system: Pseudomonas aeruginosa; experiment: Antibacterial activity against Pseudomonas aeruginosa ATCC 27853 after 18 to 24 hrs; procedure, shortened: as §1
[24] = system: Klebsiella pneumoniae; experiment: Antibacterial activity against ESBL-positive Klebsiella pneumoniae 14-17 after 18 to 24 hrs; procedure, shortened: as §1
[25] = system: Pseudomonas aeruginosa; experiment: Antibacterial activity against Pseudomonas aeruginosa 14-15 after 18 to 24 hrs; procedure, shortened: as §1
[26] = system: Enterococcus faecalis; experiment: Antibacterial activity against Enterococcus faecalis 14-1 after 18 to 24 hrs; procedure, shortened: as §1
[27] = system: Escherichia coli; experiment: Antibacterial activity against Escherichia coli ATCC 25922 after 18 to 24 hrs; procedure, shortened: as §1
[28] = system: Enterococcus faecium; experiment: Antibacterial activity against Enterococcus faecium 14-6 after 18 to 24 hrs; procedure, shortened: as §1
[29] = system: Staphylococcus aureus; experiment: Antibacterial activity against methicillin-sensitive Staphylococcus aureus 14-1 after 18 to 24 hrs; procedure, shortened: as §1
[30] = system: Mycobacterium tuberculosis; experiment: Antimycobacterial activity against Mycobacterium tuberculosis H37Rv ATCC 27294 by alamar blue assay
Procedure, shortened: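 Microplate Alamar Blue Assay; MIC is the lowest concentration giving ≥90% reduction in fluorescence relative to the mean of replicate bacterium-only controls. MDR strain 6133 is resistant to isoniazid and rifampicin.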

[31] = system: Pseudomonas aeruginosa; experiment: Antibacterial activity against Pseudomonas aeruginosa 14-9 after 18 to 24 hrs; procedure, shortened: as §1
[32] = system: Staphylococcus aureus; experiment: Antibacterial activity against methicillin-sensitive Staphylococcus aureus 14-3 after 18 to 24 hrs; procedure, shortened: as §1
[33] = system: Klebsiella pneumoniae; experiment: Antibacterial activity against ESBL-positive Klebsiella pneumoniae 14-19 after 18 to 24 hrs; procedure, shortened: as §1
[34] = system: Klebsiella pneumoniae; experiment: Antibacterial activity against Klebsiella pneumoniae 14-4 after 18 to 24 hrs; procedure, shortened: as §1
[35] = system: Klebsiella pneumoniae; experiment: Antibacterial activity against Klebsiella pneumoniae 14-1 after 18 to 24 hrs; procedure, shortened: as §1
[36] = system: Pseudomonas aeruginosa; experiment: Antibacterial activity against Pseudomonas aeruginosa 14-14 after 18 to 24 hrs; procedure, shortened: as §1
[37] = system: Enterococcus faecium; experiment: Antibacterial activity against Enterococcus faecium 14-1 after 18 to 24 hrs; procedure, shortened: as §1
[38] = system: Staphylococcus aureus; experiment: Antibacterial activity against methicillin-sensitive Staphylococcus aureus 14-2 after 18 to 24 hrs; procedure, shortened: as §1

Compound	MIC [1] [µg/mL]	MIC [2] [µg/mL]	MIC [3] [µg/mL]	MIC [4] [µg/mL]	MIC [5] [µg/mL]	MIC [6] [µg/mL]	MIC [7] [µg/mL]	MIC [8] [µg/mL]	MIC [9] [µg/mL]	MIC [10] [µg/mL]	MIC [11] [µg/mL]	MIC [12] [µg/mL]	MIC [13] [µg/mL]	MIC [14] [µg/mL]	MIC [15] [µg/mL]	MIC [16] [µg/mL]	MIC [17] [µg/mL]	MIC [18] [µg/mL]	MIC [19] [µg/mL]	MIC [20] [µg/mL]	also measured
COc1ccc(CO/N=C2\CN(c3nc4c(cc3F)c(=O)c(C(=O)O)cn4[C@@H]3C[C@@H]3F)CC2CN)cc1 (some centres undefined)	< 0.008	8 (≈ 15.6 µM)	32 (≈ 62.3 µM)	8 (≈ 15.6 µM)	8 (≈ 15.6 µM)	16 (≈ 31.2 µM)	0.03 (≈ 0.0584 µM)	128 (≈ 249 µM)	32 (≈ 62.3 µM)	2 (≈ 3.89 µM)	16 (≈ 31.2 µM)	8 (≈ 15.6 µM)	8 (≈ 15.6 µM)	128 (≈ 249 µM)	32 (≈ 62.3 µM)	< 0.008	4 (≈ 7.79 µM)	0.015 (≈ 0.0292 µM)	16 (≈ 31.2 µM)	< 0.008	MIC [21]: 4 µg/mL (≈ 7.79 µM); MIC [22]: 64 µg/mL (≈ 125 µM); MIC [23]: 4 µg/mL (≈ 7.79 µM); MIC [24]: 8 µg/mL (≈ 15.6 µM); MIC [25]: 16 µg/mL (≈ 31.2 µM); MIC [26]: 32 µg/mL (≈ 62.3 µM); MIC [27]: < 0.008 µg/mL; MIC [28]: 8 µg/mL (≈ 15.6 µM); MIC [29]: 2 µg/mL (≈ 3.89 µM); MIC90 [30]: 0.353 µg/mL (≈ 0.687 µM); MIC [31]: 8 µg/mL (≈ 15.6 µM); MIC [32]: 0.015 µg/mL (≈ 0.0292 µM); MIC [33]: 128 µg/mL (≈ 249 µM); MIC [34]: 128 µg/mL (≈ 249 µM); MIC [35]: 128 µg/mL (≈ 249 µM); MIC [36]: 8 µg/mL (≈ 15.6 µM); MIC [37]: 2 µg/mL (≈ 3.89 µM); MIC [38]: < 0.008 µg/mL
NCC1CN(c2nc3c(cc2F)c(=O)c(C(=O)O)cn3[C@@H]2C[C@@H]2F)C/C1=N\OCc1ccc([N+](=O)[O-])cc1 (some centres undefined)	0.015 (≈ 0.0284 µM)	8 (≈ 15.1 µM)	128 (≈ 242 µM)	4 (≈ 7.57 µM)	16 (≈ 30.3 µM)	128 (≈ 242 µM)	0.125 (≈ 0.237 µM)	128 (≈ 242 µM)	128 (≈ 242 µM)	4 (≈ 7.57 µM)	4 (≈ 7.57 µM)	16 (≈ 30.3 µM)	8 (≈ 15.1 µM)	128 (≈ 242 µM)	128 (≈ 242 µM)	0.25 (≈ 0.473 µM)	8 (≈ 15.1 µM)	0.015 (≈ 0.0284 µM)	16 (≈ 30.3 µM)	4 (≈ 7.57 µM)	MIC [21]: 16 µg/mL (≈ 30.3 µM); MIC [22]: > 128 µg/mL; MIC [23]: 4 µg/mL (≈ 7.57 µM); MIC [24]: 8 µg/mL (≈ 15.1 µM); MIC [25]: 16 µg/mL (≈ 30.3 µM); MIC [26]: 64 µg/mL (≈ 121 µM); MIC [27]: 0.25 µg/mL (≈ 0.473 µM); MIC [28]: 4 µg/mL (≈ 7.57 µM); MIC [29]: 4 µg/mL (≈ 7.57 µM); MIC90 [30]: 0.467 µg/mL (≈ 0.884 µM); MIC [31]: 4 µg/mL (≈ 7.57 µM); MIC [32]: 0.03 µg/mL (≈ 0.0568 µM); MIC [33]: 128 µg/mL (≈ 242 µM); MIC [34]: 128 µg/mL (≈ 242 µM); MIC [35]: 128 µg/mL (≈ 242 µM); MIC [36]: 16 µg/mL (≈ 30.3 µM); MIC [37]: 4 µg/mL (≈ 7.57 µM); MIC [38]: 0.06 µg/mL (≈ 0.114 µM)
COc1cccc(CO/N=C2\CN(c3nc4c(cc3F)c(=O)c(C(=O)O)cn4[C@@H]3C[C@@H]3F)CC2CN)c1OC (some centres undefined)	< 0.008	16 (≈ 29.4 µM)	32 (≈ 58.9 µM)	2 (≈ 3.68 µM)	16 (≈ 29.4 µM)	16 (≈ 29.4 µM)	0.015 (≈ 0.0276 µM)	128 (≈ 235 µM)	2 (≈ 3.68 µM)	1 (≈ 1.84 µM)	16 (≈ 29.4 µM)	16 (≈ 29.4 µM)	4 (≈ 7.36 µM)	64 (≈ 118 µM)	128 (≈ 235 µM)	0.015 (≈ 0.0276 µM)	1 (≈ 1.84 µM)	0.03 (≈ 0.0552 µM)	16 (≈ 29.4 µM)	32 (≈ 58.9 µM)	MIC [21]: 2 µg/mL (≈ 3.68 µM); MIC [22]: 128 µg/mL (≈ 235 µM); MIC [23]: 2 µg/mL (≈ 3.68 µM); MIC [24]: 128 µg/mL (≈ 235 µM); MIC [25]: 16 µg/mL (≈ 29.4 µM); MIC [26]: 64 µg/mL (≈ 118 µM); MIC [27]: 0.03 µg/mL (≈ 0.0552 µM); MIC [28]: 16 µg/mL (≈ 29.4 µM); MIC [29]: 4 µg/mL (≈ 7.36 µM); MIC90 [30]: 0.376 µg/mL (≈ 0.692 µM); MIC [31]: 8 µg/mL (≈ 14.7 µM); MIC [32]: < 0.008 µg/mL; MIC [33]: 128 µg/mL (≈ 235 µM); MIC [34]: 128 µg/mL (≈ 235 µM); MIC [35]: 128 µg/mL (≈ 235 µM); MIC [36]: 16 µg/mL (≈ 29.4 µM); MIC [37]: 1 µg/mL (≈ 1.84 µM); MIC [38]: < 0.008 µg/mL
